APP 5'UTR act: APP 5'UTR luciferase reporter activation. SH-SY5Y APP 5'UTR luciferase reporter, luminescence; zero percent = DMSO vehicle wells. activation, % at 2 µM. 190,000 compounds, 1% hits. AID 1276;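 active = activation above a set limit, based on mean plus 3 SD of controls, cut at about 140% in these data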
STAT3 inh: reduces IL-6 driven STAT3 reporter signal; AID 862; inhibition, % at 5.5 µM; 190,000 compounds, 0.89% hits; U3A cells, IL-6 STAT3-luciferase reporter, luminescence; host cell line lacks STAT1;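 active = inhibition above the mean inhibition across all screened compounds plus 3 SD, cut at about 44% in these data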;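 note: 0% = DMSO only wells and 100% = 100 µM nifuroxazide control wells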
STAT1 act-1: activators of IFN-gamma induced STAT1 signaling; NIH 3T3 STAT1-luciferase reporter, luminescence; 100% = IFN-gamma alone, no compound; activation (% of control), % at 5.5 µM; 200,000 compounds, 2.6% hits;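 active = activation above the screen-wide mean activation plus 3 SD, cut at about 130% in these data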;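 note: raw ratio to IFN-gamma control signal so 100% means no change and 0% no light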
STAT1 blocker: STAT1 signaling inhibition; NIH 3T3 STAT1-luciferase reporter, IFN-gamma, luminescence; inhibition, % at 5.5 µM; AID 920; 200,000 compounds, 0.35% hits;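 active = inhibition above a set limit, the mean inhibition across all tested compounds plus 3 SD, cut at about 34% in these data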;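 note: 0% = IFN-gamma with DMSO and 100% = IFN-gamma with 300 µM nifuroxazide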
NF-kB expr up: compounds increasing NF-kB expression in human neuronal cells; NF-kB reporter expression; stronger effect = higher value; fold change at 12.5 µM; 190,000 compounds, 1.6% hits; AID 1239; in the data active = fold change above about 3.3
STAT3 act-1: increases IL-6 driven STAT3 reporter signal; U3A cells, IL-6 STAT3-luciferase reporter, luminescence; 100% = signal with IL-6 EC80 alone; activation (% of control), % at 5.6 µM; 190,000 compounds, 0.91% hits;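 active = activation above the screen-wide mean of compound activation plus 3 SD, cut at about 130% in these data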;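 note: 0% = background luminescence of wells with medium and substrate only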
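Detection: reporter luminescence signal / Assay system: STAT1-lacking human U3A cells, STAT3 luciferase reporter / Incubation: compound pre-incubation 1 h before IL-6, then 6 h stimulation at 37 °C / Control set: IL-6-only high control / Read-out: % activation relative to IL-6 control / Probe or stimulus: Interleukin-6, 33 ng/mL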
STAT3 act-2: STAT3 activation, confirmation assay; shares compounds with STAT3 act-1; U3A STAT3-luciferase reporter, IL-6 potentiation, luminescence; U3A cells lack STAT1; 100 means same as IL-6 alone; potentiation (% of control), % at 5.7 µM; 1,200 compounds, 64% hits;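 active = percent activation of the STAT3 luciferase reporter above a set limit taken from the earlier primary screen, cut at about 130% in these data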;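 note: 0% = background signal of medium plus substrate and 100% = median of IL-6 with DMSO wells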
NFkB act STAT3ct: counter-screen for STAT3 activators: NF-kappaB activation; shares compounds with STAT3 act-1; human cells, NF-kappaB reporter activation; activation (% of control), % at 5.7 µM; 1,200 compounds, 11% hits; in the data active = activation above about 120%;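 note: reporter induced by TNF-alpha stimulation; 100% = median of stimulated DMSO wells and 0% = no signal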
STAT1 act-2: counter-screen for STAT3 activators: STAT1 activation | activation (% of control), % at 5.7 µM | AID 1318 | NIH 3T3 STAT1-luciferase reporter, IFN-gamma, luminescence | 1,200 compounds, 13% hits | shares compounds with STAT3 act-1;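 active = activation above the solvent-only control well mean plus 3 SD, set per screening run, cut at about 120% in these data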;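 note: 100% = IFN-gamma with DMSO median signal so 100% means no change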
The depositor's hits bear a star; x = no result shown. In the library only some 4.9% were active in any assay of this set; here they are far more common.

SMILES	APP 5'UTR act	STAT3 inh	STAT1 act-1	STAT1 blocker	NF-kB expr up	STAT3 act-1	STAT3 act-2	NFkB act STAT3ct	STAT1 act-2
Cc1ccc(-n2c(=S)[nH]c3sc4c(c3c2=O)CCC4)cc1	3	-37	100	-2	1	137*	116	110	105
O=C(O)c1cc2ccc3ccccc3c2oc1=O	11	-58	103	-1	1.1	152*	132	99	99
COc1ccc(N(CC(=O)NCc2ccc(Cl)cc2)S(=O)(=O)c2ccccc2[N+](=O)[O-])c(OC)c1	10	1	94	5	0.76	102	x	x	x
CC(C)c1onc(C(=O)NC2CCCCC2)c1[N+](=O)[O-]	20	7	109	-11	1.1	104	x	x	x
Cc1cccc(NS(=O)(=O)c2cc(C(=O)OCC(=O)Nc3cc(C)on3)ccc2C)c1	-4	-47	102	-2	1.2	147*	132	91	99
Nc1nnnn1/N=C/c1ccc(O)cc1	x	-2	108	-6	1.2	102	x	x	x
CSCC[C@H](NC(=O)CCn1nnc2ccccc2c1=O)C(=O)O	-1	-39	103	-3	1	139*	92	103	99
COc1cccc(-n2nnnc2SCC(=O)N2CCCc3ccccc32)c1	3	-3	102	-2	0.97	105	x	x	x
COc1cc(NC(=O)c2cc(C(C)C)on2)c(OC)cc1Cl	9	-69	100	0	0.96	168*	152*	97	104
CN(Cc1cc(=O)[nH]c2ccccc12)C(=O)c1ccccc1	31	-36	104	-5	1.3	136*	121	104	111
Cc1ccc(-c2nnn3c2nc(Cl)c2ccccc23)cc1	15	-41	89	10	1.3	147*	145*	112	102
Cn1cccc1/C=C1\SC(=S)N(NC(=O)c2cccc(Cl)c2)C1=O	-11	1	103	-3	1.1	97	x	x	x
COc1ccc(-c2nnc(Nc3nc4c(OC)cccc4s3)o2)cc1	6	-69	106	-7	1.1	159*	137*	101	105
Nc1c(C(=O)c2ccc(Br)s2)oc2ccccc12	9	-82	104	-4	1.8	177*	158*	115	110
CCOC(=O)c1c(C)oc2c1c1c(c3ccccc32)OCN(Cc2ccccn2)C1	25	-63	107	-7	2.2	150*	126	99	93
CCOC(=O)N1CCN(C(=O)c2ccc(NC(C)=O)cc2)CC1	1	3	95	5	1.1	101	x	x	x
COC(=O)c1ccc(CSc2nnc(NC(=O)C3CC(=O)N(c4ccc5c(c4)OCCO5)C3)s2)cc1 (stereo unspecified)	5	20	100	0	0.75	87	x	x	x
Cn1cc(/C=N\NC(=O)C2COc3ccccc3O2)c2ccccc21 (stereo unspecified)	4	-6	87	15	1.2	104	x	x	x
Cc1ccc(CSc2nc3ccccc3cc2C=O)cc1	-94	-104	101	-1	2.2	193*	153*	109	102
CCCNC(=O)C(C)n1c2ccccc2c2nc(=O)cc(C)n21 (stereo unspecified)	3	9	96	5	1	100	x	x	x
Cc1ccc(OCCCC(=O)Nc2nc3ccccc3[nH]2)cc1	-5	6	111	-10	1.3	99	x	x	x
CN1N=C(C(=O)N2CCc3c([nH]c4ccccc34)C2c2c(F)cccc2Cl)CCC1=O (stereo unspecified)	22	-53	110	-11	1.7	154*	150*	104	114
S=C1NC2(CCCC2)Nc2ccccc21	4	-48	89	10	1	143*	144*	100	93
CC12CCC(C(=O)Nc3ccccc3)(C(Br)C1=O)C2(C)C (stereo unspecified)	12	4	103	-4	1.1	97	x	x	x
COC(=O)c1sccc1NC(=O)c1cc(C)on1	10	-56	103	-3	1	151*	135*	104	103
SMILES	APP 5'UTR act	STAT3 inh	STAT1 act-1	STAT1 blocker	NF-kB expr up	STAT3 act-1	STAT3 act-2	NFkB act STAT3ct	STAT1 act-2
N#Cc1ccc(/C=C\c2nccc3c2[nH]c2ccccc23)cc1	10	-62	119	-24	0.72	157*	141*	103	103
Cn1nc(-c2ccc(Cl)cc2)c2cc(C(=O)N3CCN(C(=O)c4ccco4)CC3)sc21	-2	-56	89	12	0.37	150*	129	99	89
CCOC(=O)c1cnn(-c2cc(C)c3ccccc3n2)c1N	5	-75	98	2	1.8	170*	173*	117	107
CCn1cc(CNC(=O)c2c(-c3c(Cl)cccc3Cl)noc2C)c(C)n1	10	12	102	-2	1.1	90	x	x	x
C=CCc1ccc(OCCOc2cccc3ccc(C)nc23)c(OC)c1	17	5	102	-2	1.3	101	x	x	x
O=C(Cc1csc(Nc2nc(=S)[nH]c3ccccc23)n1)NCc1cccc(Cl)c1	18	-14	99	1	1.1	122	x	x	x
O=C(C1CCN(C2CCN(C/C=C/c3ccccc3)CC2)CC1)N1CCOCC1	14	4	96	2	0.94	102	x	x	x
CC1=C(C(=O)Nc2ccc(Cl)cc2)C2(CCCCC2)C(C(N)=O)C(=S)N1 (stereo unspecified)	-24	8	94	6	0.95	92	x	x	x
Cc1c(N/C=C/C(=O)c2cccs2)c(=O)n(-c2ccccc2)n1C	29	4	128	-30	0.91	99	x	x	x
Cc1cc(-c2sccc2Br)nc(-n2cccc2)n1	10	-42	98	-1	1.1	139*	150*	107	93
COc1cc(CNc2ccc(C)c(C)c2)cc(OC)c1OC	9	2	99	1	1	103	x	x	x
CN1CCN(C(=O)c2cccc(COc3cc(Cl)ccc3Cl)c2)CC1	60	-17	113	-17	1.4	116	x	x	x
CC(=O)N1N=C(c2ccccc2O)OC1(C)CC(=O)Nc1ccccc1 (stereo unspecified)	2	-46	99	1	0.88	139*	140*	99	97
